Laboratory results reported in ChEMBL document CHEMBL4138092, “Antibacterial activity and mechanism of action of the benzazole acrylonitrile-based compounds: In vitro, spectroscopic, and docking studies” (2017).
≈ marks a conversion by molar mass, not a printed value. Values belong to the compound of their own block, whether it stands above or below them. Calls of active or inactive are those of the source. The calls are words filed in the database; no cut-off is given here.

Legend:
Escherichia coli [1] = experiment: Antibacterial activity against Escherichia coli ATCC 25922 after 24 hrs by agar well diffusion method; assay type: functional; details: ATCC 25922, 24 h
Bacillus spizizenii [2] = experiment: Antibacterial activity against Bacillus subtilis ATCC 6633 after 24 hrs by agar well diffusion method; assay type: functional; details: ATCC 6633, 24 h
Escherichia coli [3] = experiment: Antibacterial activity against Escherichia coli ATCC 25922 after 24 to 48 hrs by agar well diffusion method; assay type: functional
How it was run: (§1)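 Mueller Hinton agar plates spread with bacteria (10⁶ cells/ml). Wells were filled with 50 µl of compound and incubated at 37 °C for 24–48 h. The inhibition zone diameter (mm) was measured with a transparent scale. Amoxicillin 5.0 mg/ml at 50 µl/well served as the positive control.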

Staphylococcus aureus [4] = experiment: Antibacterial activity against Staphylococcus aureus ATCC 25923 after 24 hrs by agar well diffusion method; assay type: functional; details: ATCC 25923, 24 h
Staphylococcus aureus [5] = experiment: Antibacterial activity against Staphylococcus aureus ATCC 25923 after 24 to 48 hrs by agar well diffusion method; assay type: functional; how it was run: as §1
Bacillus spizizenii [6] = experiment: Antibacterial activity against Bacillus subtilis ATCC 6633 after 24 to 48 hrs by agar well diffusion method; assay type: functional; how it was run: as §1
Pseudomonas aeruginosa [7] = experiment: Antibacterial activity against Pseudomonas aeruginosa ATCC 27853 after 24 hrs by agar well diffusion method; assay type: functional; details: ATCC 27853, 24 h
Pseudomonas aeruginosa [8] = experiment: Antibacterial activity against Pseudomonas aeruginosa ATCC 27853 after 24 to 48 hrs by agar well diffusion method; assay type: functional; how it was run: as §1
[9] = test system: Bifidobacterium longum subsp. infantis; experiment: Inhibition of beta-lactamase in Bifidobacterium infantis assessed as potentiation of amoxicillin induced antibacterial activity by measuring amoxicillin MIC after 24 hrs by agar well diffusion method (reference value: 1.5 ug/ml)
How it was run: (§2)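 Amoxicillin (1.0 µg/ml) was combined with test compound and diluted to 100, 80, 60, 40, 10 and 5%. The mixtures were serially diluted in sterile water, and 100 µl was added to 900 µl nutrient broth. Tubes were inoculated with 10 µl of 10⁵ cells/ml and held 24 h at 37±1 °C. Growth/no growth was scored visually. Controls were bacteria in broth alone and sterile broth alone.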

[10] = molecular target: Beta-lactamase (Staphylococcus aureus) (UniProt P00807); experiment: Inhibition of beta-lactamase in Staphylococcus aureus ATCC 25923 assessed as potentiation of amoxicillin induced antibacterial activity by measuring amoxicillin MIC after 24 hrs by agar well diffusion method (reference value: 1.5 ug/ml); how it was run: as §2
[11] = molecular target: Beta-lactamase (Pseudomonas aeruginosa) (UniProt Q8RL90); experiment: Inhibition of beta-lactamase in Pseudomonas aeruginosa ATCC 27853 assessed as potentiation of amoxicillin induced antibacterial activity after 24 hrs by agar well diffusion method; how it was run: as §2
[12] = test system: Escherichia coli ATCC 25922; experiment: Inhibition of beta-lactamase in Escherichia coli ATCC 25922 assessed as potentiation of amoxicillin induced antibacterial activity at 5% amoxicillin to compound dilution after 24 hrs by agar well diffusion method; how it was run: as §2
[13] = test system: Escherichia coli ATCC 25922; experiment: Inhibition of beta-lactamase in Escherichia coli ATCC 25922 assessed as potentiation of amoxicillin induced antibacterial activity at 10 to 100% amoxicillin to compound dilution after 24 hrs by agar well diffusion method; how it was run: as §2
[14] = molecular target: Beta-lactamase (Escherichia coli) (UniProt Q53TY8); experiment: Binding affinity to Escherichia coli beta-lactamase in phosphate buffer at pH 7.4 at 6 10^-5M by CD spectral analysis
How it was run: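 Successive additions of compound (6 × 10^-5 M) were made to 1.0 mL β-lactamase in phosphate buffer pH 7.4. CD spectra were recorded at 25 °C over 200–700 nm, scan speed 50 nm/min, bandwidth 1 nm.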

Bifidobacterium longum = experiment: Antibacterial activity against Bifidobacterium infantis after 24 hrs by agar well diffusion method; assay type: functional, Bifidobacterium longum subsp. infantis
[15] = molecular target: Beta-lactamase (Pseudomonas aeruginosa) (UniProt Q79MP6); experiment: Inhibition of beta-lactamase in Pseudomonas aeruginosa ATCC 27853 assessed as potentiation of amoxicillin induced antibacterial activity by measuring amoxicillin MIC after 24 hrs by agar well diffusion method (reference value: 1 ug/ml); how it was run: as §2
[16] = test system: Bifidobacterium longum subsp. infantis; experiment: Inhibition of beta-lactamase in Bifidobacterium infantis assessed as potentiation of amoxicillin induced antibacterial activity after 24 hrs by agar well diffusion method; how it was run: as §2
[17] = test system: Escherichia coli ATCC 25922; experiment: Inhibition of beta-lactamase in Escherichia coli ATCC 25922 assessed as potentiation of amoxicillin induced antibacterial activity after 24 hrs by agar well diffusion method; how it was run: as §2
[18] = molecular target: Beta-lactamase (Pseudomonas aeruginosa) (UniProt Q8RL90); experiment: Inhibition of beta-lactamase in Pseudomonas aeruginosa ATCC 27853 assessed as potentiation of amoxicillin induced antibacterial activity at 5% amoxicillin to compound dilution after 24 hrs by agar well diffusion method; how it was run: as §2
[19] = molecular target: Beta-lactamase (Staphylococcus aureus) (UniProt P00807); experiment: Inhibition of beta-lactamase in Staphylococcus aureus ATCC 25923 assessed as potentiation of amoxicillin induced antibacterial activity after 24 hrs by agar well diffusion method; how it was run: as §2
[20] = molecular target: Beta-lactamase (Staphylococcus aureus) (UniProt P00807); experiment: Inhibition of beta-lactamase in Staphylococcus aureus ATCC 25923 assessed as potentiation of amoxicillin induced antibacterial activity at 10 to 100% amoxicillin to compound dilution after 24 hrs by agar well diffusion method; how it was run: as §2
[21] = test system: Bifidobacterium longum subsp. infantis; experiment: Inhibition of beta-lactamase in Bifidobacterium infantis assessed as potentiation of amoxicillin induced antibacterial activity at 10 to 100% amoxicillin to compound dilution after 24 hrs by agar well diffusion method; how it was run: as §2
[22] = molecular target: Beta-lactamase (Escherichia coli) (UniProt Q53TY8); experiment: Binding affinity to Escherichia coli beta-lactamase in phosphate buffer at pH 7.4 at 6 10^-5M after 3 mins by UV-vis spectroscopic analysis
How it was run: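 Compound at 6 × 10^-5 M in 0.01 M phosphate buffer pH 7.4 was titrated with 10 µl aliquots of 1 × 10^-6 M β-lactamase. Absorbance spectra were recorded at 200–700 nm after 3 min equilibration per addition, continuing until no further change (saturation).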

[23] = test system: Bifidobacterium longum subsp. infantis; experiment: Inhibition of beta-lactamase in Bifidobacterium infantis assessed as potentiation of amoxicillin induced antibacterial activity at 5% amoxicillin to compound dilution after 24 hrs by agar well diffusion method; how it was run: as §2
[24] = molecular target: Beta-lactamase (Escherichia coli) (UniProt Q53TY8); experiment: Binding affinity to Escherichia coli beta-lactamase in phosphate buffer at pH 7.4 at 6 10^-5M after 3 mins by fluorescence titration analysis
How it was run: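 Fixed compound concentration in phosphate buffer pH 7.4, titrated with 10 µl additions of 1 × 10^-6 M β-lactamase. Excitation was 280 or 290 nm depending on compound, with emission scanned 300–600 nm and slits 5–10 nm. Readings followed 3 min equilibration per addition in a 1 cm quartz cell, continuing to saturation.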

[25] = molecular target: Beta-lactamase (Staphylococcus aureus) (UniProt P00807); experiment: Inhibition of beta-lactamase in Staphylococcus aureus ATCC 25923 assessed as potentiation of amoxicillin induced antibacterial activity at 5% amoxicillin to compound dilution after 24 hrs by agar well diffusion method; how it was run: as §2
[26] = molecular target: Beta-lactamase (Pseudomonas aeruginosa) (UniProt Q79MP6); experiment: Inhibition of beta-lactamase in Pseudomonas aeruginosa ATCC 27853 assessed as potentiation of amoxicillin induced antibacterial activity at 10 to 100% amoxicillin to compound dilution after 24 hrs by agar well diffusion method; how it was run: as §2
[27] = molecular target: Beta-lactamase (Escherichia coli) (UniProt Q53TY8); experiment: Binding affinity to Escherichia coli beta-lactamase assessed as chemical shift in phosphate buffer at pH 7.4 after 60 mins by NMR analysis
[28] = test system: Escherichia coli ATCC 25922; experiment: Inhibition of beta-lactamase in Escherichia coli ATCC 25922 assessed as potentiation of amoxicillin induced antibacterial activity by measuring amoxicillin MIC after 24 hrs by agar well diffusion method (reference value: 1.5 ug/ml); how it was run: as §2

MIC (Escherichia coli [1]): 50 µg/mL (≈ 163 µM)
MIC (Bacillus spizizenii [2]): 50 µg/mL (≈ 163 µM)
MIC (Staphylococcus aureus [4]): 35.8 µg/mL (≈ 116 µM)
MIC (Pseudomonas aeruginosa [7]): 35.8 µg/mL (≈ 116 µM)
Structure (SMILES): CN(C)c1ncc(/C=C(\C#N)c2nc3ccccc3s2)cn1
inhibition zone (IZ) (Escherichia coli [3]): 52 mm
inhibition zone (IZ) (Staphylococcus aureus [5]): 35 mm
inhibition zone (IZ) (Bacillus spizizenii [6]): 45 mm
inhibition zone (IZ) (Pseudomonas aeruginosa [8]): 32 mm

MIC (Escherichia coli [1]): 14.3 µg/mL (≈ 49.3 µM)
MIC (Bacillus spizizenii [2]): 20 µg/mL (≈ 68.9 µM)
MIC (Staphylococcus aureus [4]): 11.1 µg/mL (≈ 38.2 µM)
MIC (Pseudomonas aeruginosa [7]): 11.1 µg/mL (≈ 38.2 µM)
Structure (SMILES): CN(C)c1ncc(/C=C(\C#N)c2nc3ccccc3[nH]2)cn1
inhibition zone (IZ) (Escherichia coli [3]): 50 mm
inhibition zone (IZ) (Staphylococcus aureus [5]): 30 mm
inhibition zone (IZ) (Bacillus spizizenii [6]): 39 mm
inhibition zone (IZ) (Pseudomonas aeruginosa [8]): 30 mm

MIC (Escherichia coli [1]): 18.3 µg/mL (≈ 49.5 µM)
MIC (Bacillus spizizenii [2]): 18.3 µg/mL (≈ 49.5 µM)
MIC (Staphylococcus aureus [4]): 18.3 µg/mL (≈ 49.5 µM)
MIC (Pseudomonas aeruginosa [7]): 18.3 µg/mL (≈ 49.5 µM)
Structure (SMILES): N#C/C(=C\c1cnc(NCc2ccccc2)nc1)c1nc2ccccc2s1
inhibition zone (IZ) (Escherichia coli [3]): 50 mm
inhibition zone (IZ) (Staphylococcus aureus [5]): 35 mm
inhibition zone (IZ) (Bacillus spizizenii [6]): 39 mm
inhibition zone (IZ) (Pseudomonas aeruginosa [8]): 35 mm

Further lines, the compound ahead of its results:

Structure (SMILES): N#C/C(=C\c1cnc(Nc2ccc(Cl)cc2)nc1)c1nc2ccccc2[nH]1
MIC (Escherichia coli [1]): 9 µg/mL (≈ 24.1 µM)
MIC [9]: 0.9 µg/mL
MIC [10]: 0.9 µg/mL
fractional inhibitory concentration index (FICI) [11]: 0.2
inhibition [12]: inactive
MIC (Bacillus spizizenii [2]): 13 µg/mL (≈ 34.9 µM)
inhibition zone (IZ) (Escherichia coli [3]): 40 mm
inhibition [13]: Active
Activity [14]: Active
MIC (Bifidobacterium longum): 9 µg/mL (≈ 24.1 µM)
MIC [15]: 1.3 µg/mL
fractional inhibitory concentration index (FICI) [16]: 0.2
fractional inhibitory concentration index (FICI) [17]: 0.2
MIC (Staphylococcus aureus [4]): 9 µg/mL (≈ 24.1 µM)
inhibition [18]: inactive
inhibition zone (IZ) (Staphylococcus aureus [5]): 32 mm
inhibition zone (IZ) (Bacillus spizizenii [6]): 40 mm
fractional inhibitory concentration index (FICI) [19]: 0.2
inhibition [20]: Active
inhibition [21]: Active
MIC (Pseudomonas aeruginosa [7]): 9 µg/mL (≈ 24.1 µM)
inhibition zone (IZ) (Pseudomonas aeruginosa [8]): 28 mm
Activity [22]: Active
inhibition [23]: inactive
Activity [24]: Active
inhibition [25]: inactive
inhibition [26]: Active
Activity [27]: Active
MIC [28]: 0.9 µg/mL

Structure (SMILES): N#C/C(=C\c1cnc(N2CCOCC2)nc1)c1nc2ccccc2[nH]1
MIC (Escherichia coli [1]): 27.8 µg/mL (≈ 83.6 µM)
MIC (Bacillus spizizenii [2]): 27.8 µg/mL (≈ 83.6 µM)
inhibition zone (IZ) (Escherichia coli [3]): 40 mm
MIC (Staphylococcus aureus [4]): 27.8 µg/mL (≈ 83.6 µM)
inhibition zone (IZ) (Staphylococcus aureus [5]): 35 mm
inhibition zone (IZ) (Bacillus spizizenii [6]): 39 mm
MIC (Pseudomonas aeruginosa [7]): 27.8 µg/mL (≈ 83.6 µM)
inhibition zone (IZ) (Pseudomonas aeruginosa [8]): 35 mm
